Assay results taken from ChEMBL document CHEMBL4665761, “Optimizing the Benefit/Risk of Acetyl-CoA Carboxylase Inhibitors through Liver Targeting” (J Med Chem, 2020).

How the values were obtained:
[1] = Tmax in Wistar-Hannover rat plasma at 4 mg/kg, po and measured up to 24 hrs by LC/MS-MS analysis; assay type: ADME, organism-based
Summary of the method: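 Plasma concentration–time data, n = 2, averaged. Cmax and Tmax read directly from the data. AUC0–24 by the linear trapezoidal rule. F calculated as dose-normalized AUC PO/IV.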

OATP1B1 = target: T1, OATP1B1 (Homo sapiens, UniProt Q9Y6L6); test: Substrate activity at human OATP1B1 stably expressed in HEK293 cells assessed as ratio of total to passive cellular uptake at 1 uM incubated for 5 mins by LC/MS-MS analysis; assay type: ADME, cell-based; conditions: HEK293 cells stably expressing human OATP1B1
T1 sequence (Q9Y6L6 whole entry): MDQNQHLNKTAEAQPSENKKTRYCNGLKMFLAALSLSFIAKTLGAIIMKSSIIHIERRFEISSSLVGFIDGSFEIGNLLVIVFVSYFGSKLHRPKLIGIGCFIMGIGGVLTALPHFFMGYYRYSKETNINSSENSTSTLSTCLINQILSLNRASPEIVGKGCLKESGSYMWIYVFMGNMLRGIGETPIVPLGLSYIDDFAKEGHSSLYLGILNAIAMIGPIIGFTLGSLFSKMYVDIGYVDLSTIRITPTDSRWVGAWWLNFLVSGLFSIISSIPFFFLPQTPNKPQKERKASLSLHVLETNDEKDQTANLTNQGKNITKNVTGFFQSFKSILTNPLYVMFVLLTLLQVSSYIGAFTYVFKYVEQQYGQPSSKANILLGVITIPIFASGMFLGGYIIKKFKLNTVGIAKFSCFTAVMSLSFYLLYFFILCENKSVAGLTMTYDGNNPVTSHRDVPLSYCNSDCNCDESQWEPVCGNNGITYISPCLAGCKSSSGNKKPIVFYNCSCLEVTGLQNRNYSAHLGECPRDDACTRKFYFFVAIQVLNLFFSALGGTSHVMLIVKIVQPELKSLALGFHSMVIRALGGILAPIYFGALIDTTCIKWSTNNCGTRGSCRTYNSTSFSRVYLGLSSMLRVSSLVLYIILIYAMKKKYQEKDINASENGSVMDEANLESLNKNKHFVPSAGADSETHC
Summary of the method: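 Transfected versus parental HEK293 cells exposed at 1 µM for 5 min at 37 °C. Ratio is total (transfected) over passive (parental) uptake; >2 denotes substrate.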

[2] = Ratio of drug uptake in Wistar-Hannover rat liver to plasma at 30 mg/kg, po after 6 hrs by LC/MS-MS analysis; assay type: ADME, organism-based; conditions: liver and plasma
Summary of the method: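 Male Wistar-Hannover rats (n = 2 or 3) dosed orally as a suspension in 0.5% methyl cellulose with 0.1% Tween 80. Plasma and liver sampled 6 h post-dose. Kp is total liver/plasma; Kpu,u uses unbound fractions from equilibrium dialysis of plasma and liver.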

[3] = Toxicity in cynomolgus monkey assessed as reduction in platelet count at 3 to 10 mg/kg, po after 14 days; assay type: organism-based, Macaca fascicularis; conditions: in vivo, 336 h, dose 3-10 mg/kg, time 14 day
[4] = Unbound plasma concentration in Sprague-Dawley rat at 300 mg/kg, po; assay type: ADME, organism-based; conditions: in vivo
Summary of the method: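 Sprague-Dawley rats given a single oral dose in 0.5% methyl cellulose vehicle. Unbound plasma concentration measured at 300 mg/kg.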

[5] = Inhibition of DNL in po dosed Sprague-Dawley rat assessed as reduction in DNL level in liver pretreated with one hr followed by [14C]-acetate treatment and measured after 1 hr; assay type: functional, organism-based
Summary of the method: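 Sprague-Dawley rats given single oral doses of 0.03–300 mg/kg in 0.5% methyl cellulose vehicle, n = 16 per dose. Read-out is incorporation of 14C-acetate into lipids in liver, bone marrow and lung, measured at 2 h post-dose relative to vehicle. Data are mean ± SEM. EC50 is reported with a 95% confidence interval.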

Bile salt export pump = Bile salt export pump (Homo sapiens, UniProt O95342); test: Inhibition of human BSEP expressed in baculovirus infected Hi5 insect cells in presence of taurocholic acid by LC-MS/MS analysis
Sequence of Bile salt export pump (O95342 whole entry): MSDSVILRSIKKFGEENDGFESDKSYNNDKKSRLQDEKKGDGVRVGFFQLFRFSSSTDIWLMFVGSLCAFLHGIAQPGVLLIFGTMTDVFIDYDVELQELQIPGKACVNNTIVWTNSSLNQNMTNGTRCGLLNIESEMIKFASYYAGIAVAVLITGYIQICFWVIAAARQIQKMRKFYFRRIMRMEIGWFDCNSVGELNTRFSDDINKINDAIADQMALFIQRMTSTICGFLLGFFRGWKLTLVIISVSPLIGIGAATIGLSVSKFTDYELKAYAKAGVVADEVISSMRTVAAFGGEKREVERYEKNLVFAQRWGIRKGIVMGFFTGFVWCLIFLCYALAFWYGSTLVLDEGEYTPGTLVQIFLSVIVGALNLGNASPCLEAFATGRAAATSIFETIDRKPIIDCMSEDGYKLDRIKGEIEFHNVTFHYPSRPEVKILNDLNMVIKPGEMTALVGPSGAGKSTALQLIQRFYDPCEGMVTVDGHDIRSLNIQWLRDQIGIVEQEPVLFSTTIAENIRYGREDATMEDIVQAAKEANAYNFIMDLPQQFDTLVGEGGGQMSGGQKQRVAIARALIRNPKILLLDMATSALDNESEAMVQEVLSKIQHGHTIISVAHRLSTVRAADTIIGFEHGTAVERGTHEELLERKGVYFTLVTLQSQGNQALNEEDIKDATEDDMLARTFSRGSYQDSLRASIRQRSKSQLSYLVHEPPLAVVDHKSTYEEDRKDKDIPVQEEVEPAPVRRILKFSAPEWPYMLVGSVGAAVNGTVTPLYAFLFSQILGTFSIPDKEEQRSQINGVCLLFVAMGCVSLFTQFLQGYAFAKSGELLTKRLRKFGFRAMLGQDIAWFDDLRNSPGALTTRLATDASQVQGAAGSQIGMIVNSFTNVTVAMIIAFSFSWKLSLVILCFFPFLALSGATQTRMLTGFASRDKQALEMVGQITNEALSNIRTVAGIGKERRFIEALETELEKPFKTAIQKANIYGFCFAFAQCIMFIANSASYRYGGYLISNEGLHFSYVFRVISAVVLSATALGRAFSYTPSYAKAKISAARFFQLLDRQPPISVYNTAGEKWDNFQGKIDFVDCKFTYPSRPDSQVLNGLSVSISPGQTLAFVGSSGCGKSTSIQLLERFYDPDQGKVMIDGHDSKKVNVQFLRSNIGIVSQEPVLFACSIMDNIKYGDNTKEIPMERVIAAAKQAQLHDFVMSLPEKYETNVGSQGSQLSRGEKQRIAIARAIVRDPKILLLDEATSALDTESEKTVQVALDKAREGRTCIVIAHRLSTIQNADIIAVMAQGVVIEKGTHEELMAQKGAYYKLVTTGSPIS

TK6 = test: Genotoxicity in human TK6 cells by micronucleus test; assay type: toxicity, cell-based
Summary of the method: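 In vitro micronucleus assay in Chinese hamster ovary or TK6 cells, run with and without metabolic activation by aroclor-induced rat liver S9 fraction plus NADPH.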

[6] = Genotoxicity in Salmonella typhimurium TA1535 by Ames test; assay type: toxicity; conditions: salmonella enterica subsp. enterica serovar typhimurium
Summary of the method: (§1)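 Ames test in Salmonella strains TA98, TA100, TA1535 and TA1537, run with and without aroclor-induced rat liver S9 plus NADPH.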

[7] = Genotoxicity in Salmonella typhimurium TA100 by Ames test; assay type: toxicity; conditions: salmonella enterica subsp. enterica serovar typhimurium; summary of the method: as §1
[8] = target: Organic anion transporter 3 (Homo sapiens, UniProt Q8TCC7); test: Inhibition of human SLC22A8 expressed in HEK293 cells in presence of para-aminohippuric acid/metformin; assay type: cell-based
Sequence of Organic anion transporter 3 (Q8TCC7 whole entry): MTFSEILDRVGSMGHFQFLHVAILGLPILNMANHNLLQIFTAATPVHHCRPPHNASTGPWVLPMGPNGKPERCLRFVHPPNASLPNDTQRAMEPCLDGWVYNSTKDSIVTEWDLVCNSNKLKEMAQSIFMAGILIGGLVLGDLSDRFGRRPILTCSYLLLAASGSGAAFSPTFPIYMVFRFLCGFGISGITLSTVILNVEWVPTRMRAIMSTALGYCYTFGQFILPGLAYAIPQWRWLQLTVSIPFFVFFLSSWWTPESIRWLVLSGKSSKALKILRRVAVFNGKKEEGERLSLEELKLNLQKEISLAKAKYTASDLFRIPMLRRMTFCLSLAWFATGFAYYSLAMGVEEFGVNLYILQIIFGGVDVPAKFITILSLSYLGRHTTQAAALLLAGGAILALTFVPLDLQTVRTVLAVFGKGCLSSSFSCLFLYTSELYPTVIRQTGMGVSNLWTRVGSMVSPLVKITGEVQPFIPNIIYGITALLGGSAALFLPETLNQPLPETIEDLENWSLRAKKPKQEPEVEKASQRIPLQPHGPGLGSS

[9] = target: UDP-glucuronosyltransferase 2B15 (Homo sapiens, UniProt P54855); test: Inhibition of UGT2B15 in human liver microsomes in presence of UDPGA by LC-MS/MS analysis; assay type: ADME
Sequence of UDP-glucuronosyltransferase 2B15 (P54855 whole entry): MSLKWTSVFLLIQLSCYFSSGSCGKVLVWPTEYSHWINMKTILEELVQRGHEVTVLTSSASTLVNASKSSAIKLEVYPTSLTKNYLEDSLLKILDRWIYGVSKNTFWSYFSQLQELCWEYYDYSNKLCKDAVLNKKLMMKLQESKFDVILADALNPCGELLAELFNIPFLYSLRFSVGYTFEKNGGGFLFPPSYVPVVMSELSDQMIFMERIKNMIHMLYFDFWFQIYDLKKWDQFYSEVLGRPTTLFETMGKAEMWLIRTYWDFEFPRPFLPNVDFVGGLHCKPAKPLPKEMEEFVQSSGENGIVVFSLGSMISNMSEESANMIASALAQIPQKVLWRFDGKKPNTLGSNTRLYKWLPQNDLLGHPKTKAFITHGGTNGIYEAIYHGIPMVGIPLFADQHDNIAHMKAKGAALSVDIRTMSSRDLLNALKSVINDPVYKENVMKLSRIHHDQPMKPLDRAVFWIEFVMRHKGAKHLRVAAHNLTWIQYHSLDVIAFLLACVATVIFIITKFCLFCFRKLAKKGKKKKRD

[10] = target: UDP-glucuronosyltransferase 1A9 (Homo sapiens, UniProt O60656); test: Inhibition of UGT1A9 in human liver microsomes incubated for 30 mins in presence of UDPGA by LC-MS/MS analysis; assay type: ADME
Sequence of UDP-glucuronosyltransferase 1A9 (O60656 whole entry): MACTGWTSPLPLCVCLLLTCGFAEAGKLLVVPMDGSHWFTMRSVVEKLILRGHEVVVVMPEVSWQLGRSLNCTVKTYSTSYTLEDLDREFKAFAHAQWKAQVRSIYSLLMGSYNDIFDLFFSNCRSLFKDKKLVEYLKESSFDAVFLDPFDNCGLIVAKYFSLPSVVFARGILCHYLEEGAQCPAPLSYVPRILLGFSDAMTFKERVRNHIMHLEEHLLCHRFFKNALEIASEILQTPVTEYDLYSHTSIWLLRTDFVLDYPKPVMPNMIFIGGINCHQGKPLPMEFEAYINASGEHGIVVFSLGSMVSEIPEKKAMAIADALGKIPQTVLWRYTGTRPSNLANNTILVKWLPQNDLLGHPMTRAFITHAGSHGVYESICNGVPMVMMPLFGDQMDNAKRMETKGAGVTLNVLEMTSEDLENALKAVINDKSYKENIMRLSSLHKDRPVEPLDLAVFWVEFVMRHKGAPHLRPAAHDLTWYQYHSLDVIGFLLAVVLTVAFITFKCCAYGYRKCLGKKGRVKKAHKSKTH

Cytochrome P450 3A4 = Cytochrome P450 3A4 (Homo sapiens, UniProt P08684); test: inhibition of CYP3A4 in human liver microsomes; assay type: ADME
Cytochrome P450 2D6 = Cytochrome P450 2D6 (Homo sapiens, UniProt P10635); test: inhibition of CYP2D6 in human liver microsomes; assay type: ADME
Sequence of Cytochrome P450 2D6 (P10635 whole entry): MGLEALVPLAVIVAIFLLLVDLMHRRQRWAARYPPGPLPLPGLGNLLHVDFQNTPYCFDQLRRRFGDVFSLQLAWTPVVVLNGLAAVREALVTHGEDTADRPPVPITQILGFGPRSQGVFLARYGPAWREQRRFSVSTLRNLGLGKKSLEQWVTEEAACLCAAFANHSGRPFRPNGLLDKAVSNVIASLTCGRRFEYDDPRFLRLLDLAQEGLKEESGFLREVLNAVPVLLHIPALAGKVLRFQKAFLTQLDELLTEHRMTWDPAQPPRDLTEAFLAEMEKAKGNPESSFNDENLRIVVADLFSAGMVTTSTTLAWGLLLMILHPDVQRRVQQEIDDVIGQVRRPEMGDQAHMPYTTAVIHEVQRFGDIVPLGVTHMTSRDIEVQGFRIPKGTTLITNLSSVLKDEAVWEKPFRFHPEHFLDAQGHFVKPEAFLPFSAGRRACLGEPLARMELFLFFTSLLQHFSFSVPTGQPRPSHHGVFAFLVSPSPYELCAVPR

Cytochrome P450 2C19 = Cytochrome P450 2C19 (Homo sapiens, UniProt P33261); test: inhibition of CYP2C19 in human liver microsomes; assay type: ADME
Sequence of Cytochrome P450 2C19 (P33261 whole entry): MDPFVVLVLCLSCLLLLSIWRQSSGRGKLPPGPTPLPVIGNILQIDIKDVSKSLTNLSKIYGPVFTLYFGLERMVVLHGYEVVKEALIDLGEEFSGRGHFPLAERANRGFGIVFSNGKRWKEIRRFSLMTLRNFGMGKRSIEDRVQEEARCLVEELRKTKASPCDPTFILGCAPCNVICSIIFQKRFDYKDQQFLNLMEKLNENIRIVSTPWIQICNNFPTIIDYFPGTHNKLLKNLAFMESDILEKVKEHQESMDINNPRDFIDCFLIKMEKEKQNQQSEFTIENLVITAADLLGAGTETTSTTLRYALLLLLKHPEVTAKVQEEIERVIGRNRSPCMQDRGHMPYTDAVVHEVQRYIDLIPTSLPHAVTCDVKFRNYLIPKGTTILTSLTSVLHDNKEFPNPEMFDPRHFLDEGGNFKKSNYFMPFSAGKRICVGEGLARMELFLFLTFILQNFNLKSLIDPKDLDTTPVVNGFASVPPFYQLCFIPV

NTCP = NTCP (Homo sapiens, UniProt Q14973); test: Substrate activity at human NTCP stably expressed in HEK293 cells assessed as ratio of total to passive cellular uptake at 1 uM incubated for 0.5 to 4 mins by LC/MS-MS analysis; assay type: cell-based; conditions: HEK293 cells stably expressing human NTCP, time 0.5-4 min
Sequence of NTCP (Q14973 whole entry): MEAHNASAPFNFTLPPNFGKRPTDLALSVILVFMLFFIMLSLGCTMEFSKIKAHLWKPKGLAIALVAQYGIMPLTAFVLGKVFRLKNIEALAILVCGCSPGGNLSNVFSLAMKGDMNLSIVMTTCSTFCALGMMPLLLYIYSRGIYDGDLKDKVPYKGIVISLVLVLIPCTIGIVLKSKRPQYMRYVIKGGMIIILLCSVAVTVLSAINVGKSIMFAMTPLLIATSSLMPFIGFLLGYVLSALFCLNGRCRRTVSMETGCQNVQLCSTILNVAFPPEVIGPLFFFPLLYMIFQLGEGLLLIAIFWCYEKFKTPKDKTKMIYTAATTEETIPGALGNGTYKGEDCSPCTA
Summary of the method: (§2)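 HEK293 cells stably transfected with the transporter, plus wild-type cells, grown to confluence in DMEM with 10% heat-inactivated FBS and 5 µg/mL blasticidin. Washed with HBSS/20 mM HEPES, pH 7.4, then incubated with compound at 37 °C for 0.5–4.0 min. Cells washed ice-cold, lysed in MeOH for LC-MS/MS, uptake normalized to BCA protein. Ratio = transfected/wild-type uptake, averaged over time points.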

OATP2B1 = OATP2B1 (Homo sapiens, UniProt O94956); test: Substrate activity at human OATP2B1 stably expressed in HEK293 cells assessed as ratio of total to passive cellular uptake at 1 uM incubated for 0.5 to 4 mins by LC/MS-MS analysis; assay type: cell-based; conditions: HEK293 cells stably expressing human OATP2B1, time 0.5-4 min; summary of the method: as §2
Sequence of OATP2B1 (O94956 whole entry): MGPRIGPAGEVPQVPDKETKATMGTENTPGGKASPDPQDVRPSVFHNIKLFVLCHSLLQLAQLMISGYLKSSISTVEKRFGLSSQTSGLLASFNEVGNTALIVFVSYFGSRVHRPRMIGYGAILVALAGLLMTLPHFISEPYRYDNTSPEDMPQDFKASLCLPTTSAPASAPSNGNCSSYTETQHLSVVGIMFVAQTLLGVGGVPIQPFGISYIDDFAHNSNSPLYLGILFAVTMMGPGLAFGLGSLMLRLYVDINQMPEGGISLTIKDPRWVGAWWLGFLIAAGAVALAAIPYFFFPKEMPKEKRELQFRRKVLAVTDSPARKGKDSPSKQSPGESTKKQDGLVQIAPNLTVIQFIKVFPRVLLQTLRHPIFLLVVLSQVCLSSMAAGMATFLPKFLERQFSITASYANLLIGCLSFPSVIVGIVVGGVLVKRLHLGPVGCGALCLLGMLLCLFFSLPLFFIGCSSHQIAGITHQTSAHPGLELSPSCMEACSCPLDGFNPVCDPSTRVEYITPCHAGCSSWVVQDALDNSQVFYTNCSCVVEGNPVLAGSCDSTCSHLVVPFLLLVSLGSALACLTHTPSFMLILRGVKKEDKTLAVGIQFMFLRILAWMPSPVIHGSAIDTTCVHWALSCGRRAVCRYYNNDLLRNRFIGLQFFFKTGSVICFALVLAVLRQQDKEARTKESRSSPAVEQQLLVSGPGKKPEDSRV

[11] = Apparent volume of distribution at steady state in cynomolgus monkey plasma at 1 mg/kg, iv and measured up to 72 hrs by LC/MS-MS analysis; assay type: ADME, organism-based, Macaca fascicularis; conditions: read-out: Vdss(app)
Summary of the method: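 Cynomolgus monkeys dosed 1 mg/kg IV as the tris salt in 2% N-methylpyrrolidone/98% sulfobutylether-β-cyclodextrin (12.5%) in 50 mM TRIS, pH 8.0, or PO as the tris salt. Plasma was analysed by LC-MS/MS, n = 2. CL = IV dose/AUC; Vss = dose/(AUC × elimination rate constant); Cmax taken from observed data.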

Structure (SMILES) | Tmax [1] [min] | uptake ratio at 5 min, 1 µM (OATP1B1) | Kp at 6 h [2] | Activity [3] | Cp(f) [4] [nM] | EC50 [5] [µM] | IC50 (Bile salt export pump) [µM] | Activity (TK6) | Activity [6] | Activity [7] | IC50 [8] [µM] | IC50 [9] [µM] | IC50 [10] [µM] | IC50 (Cytochrome P450 3A4) [µM] | IC50 (Cytochrome P450 2D6) [µM] | IC50 (Cytochrome P450 2C19) [µM] | uptake ratio at 1 µM (NTCP) | uptake ratio at 1 µM (OATP2B1) | Vd [11] [L/kg]
COc1cc(C(=O)N2CCC3(CC2)CC(=O)c2nn(C(C)(C)C)cc2O3)cc(-c2ccc(C(=O)O)cc2)n1 | 45 | 5 | 914 |  |  |  |  |  |  |  |  |  |  |  |  |  |  |  | 
COc1cc(C(=O)N2CCC3(CC2)CC(=O)c2c(cnn2C(C)C)C3)cc(-c2ccc(C(=O)O)cc2)n1 [CLESACOSTAT] |  |  |  | Non-Toxic | 119.4 | 0.0054 | 94 | Non-Toxic | Non-Toxic | Non-Toxic | > 30 | > 20 | > 20 | > 50 | > 50 | > 50 | 3.2 | 7 | 0.49
